High-throughput results from PubChem BioAssay.
Pf Dd2 inh = P. falciparum Dd2 growth inhibition. SYBR Green, 72 h; hits give low values. activity change, % at 10 µM. actives 2.3% (n = 94,000). AID 1159554; in the data active means activity change below about -80%; inconclusive means no clear call, values can overlap the other calls
IDH1 mut inh = blocks human IDH1 R132H reductase activity | O75874 | diaphorase/resazurin fluorescence, 60 min | inhibition, % at 10 µM | actives 0.18% (n = 70,000); in the data active means inhibition above about 34%; inconclusive means no clear call, values can overlap the other calls; inactive means below about 11%;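 further: 0% = DMSO and 100% = no enzyme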
T cruzi growth-1 = T. cruzi proliferation inhibition; T. cruzi beta-gal in NIH3T3, GalScreen luminescence, 90 h; inhibition, % at 8.34 µM; actives 5.9% (n = 77,000); AID 624255;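 active means mean inhibition above about 93%, with at least 55% of replicates each passing it, limit read from the data, passing the limit was not always enough; inconclusive means only one of those two conditions holds; inactive means neither condition holds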
KDM4C inh = KDM4C (human) demethylase inhibition; Q9H3R0; GST-KDM4C 2-372, H3K9me3 peptide, LANCE TR-FRET; inhibition, % at 12.5 µM; actives 0.15% (n = 96,000); AID 720574;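 active means mean replicate inhibition above about 25%, with at least 55% of replicates also reaching it, limit read from the data, passing the limit was not always enough; inconclusive means only one of those two conditions met; inactive means neither condition met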
Target sequence (Q9H3R0 2-372 limits assumed): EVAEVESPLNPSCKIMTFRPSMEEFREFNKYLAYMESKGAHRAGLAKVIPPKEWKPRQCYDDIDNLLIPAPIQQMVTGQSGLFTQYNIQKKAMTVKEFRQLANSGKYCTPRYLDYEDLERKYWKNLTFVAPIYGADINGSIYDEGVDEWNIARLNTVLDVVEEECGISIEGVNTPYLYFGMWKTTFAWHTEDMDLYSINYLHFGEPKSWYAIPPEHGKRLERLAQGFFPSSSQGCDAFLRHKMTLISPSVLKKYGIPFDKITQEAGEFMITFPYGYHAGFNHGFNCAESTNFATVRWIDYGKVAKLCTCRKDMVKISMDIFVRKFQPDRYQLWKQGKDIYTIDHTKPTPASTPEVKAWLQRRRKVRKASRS
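Material: GST-tagged GASC-1 (JMJD2C) catalytic fragment, aa 2-372 / Quantity: enzyme final amount 10 nM / Medium: HEPES buffer, pH 7.5, plus ascorbate / Doses: one test concentration per compound / Incubation: 30 min reaction, 60 min detection, RT / Measured by: LANCE TR-FRET / Read-out: inhibition from TR-FRET ratio decrease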
T cruzi growth-2 = Trypanosoma cruzi proliferation inhibition. shares compounds with T cruzi growth-1. T. cruzi beta-gal in NIH3T3, GalScreen luminescence, 90 h. inhibition, % at 8.35 µM. actives 72% (n = 5,600). AID 651739;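 active means mean replicate inhibition above about 95% and at least 55% of replicates individually reaching it, limit read from the data; inconclusive means only one of the two criteria is met; inactive means neither criterion is met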
T cruzi growth-3 = inhibitors of T. cruzi proliferation | shares compounds with T cruzi growth-1 | T. cruzi beta-gal in NIH3T3, GalScreen luminescence, 90 h | inhibition, % at 2.09 µM | actives 21% (n = 5,600) | AID 651740;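 active means mean inhibition above about 95%, with at least 55% of replicates also reaching it, limit read from the data; inconclusive means meets just one of the two conditions; inactive means meets neither condition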;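 further: plate controls were neutral control median for no effect and positive control median for full effect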
3T3 cytotox = kills mouse NIH/3T3 fibroblasts | shares compounds with T cruzi growth-1 | NIH/3T3 viability, CellTiter-Glo ATP luminescence, 90 h | cytotoxicity (signal decrease), % at 8.35 µM | actives 14% (n = 5,600) | AID 651742;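 active means mean signal decrease across replicates above about 35% based on untreated-well scatter, with enough replicates individually passing, limit read from the data; inconclusive means no rule stated though some were filed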;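 further: 0% = median of neutral control wells and 100% = median of positive control wells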
3T3 cytotox 2 = NIH/3T3 (mouse) viability loss | shares compounds with T cruzi growth-1 | NIH/3T3 viability, CellTiter-Glo ATP luminescence, 90 h | inhibition, % at 24.9 µM | actives 56% (n = 5,600) | AID 651744;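 active means mean loss of cell viability signal at or above a set limit, and enough replicates individually reaching it; inconclusive means meets only the mean limit or only the replicate share; inactive means meets neither condition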;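 further: 0% = median of neutral control wells and 100% = median of positive control wells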
The depositor's hits bear a star; ? = inconclusive; . = no result given. The list is not random: actives were taken first. Their share in the collection is about 5.8%.

SMILES	Pf Dd2 inh	IDH1 mut inh	T cruzi growth-1	KDM4C inh	T cruzi growth-2	T cruzi growth-3	3T3 cytotox	3T3 cytotox 2
C[C@H](CO)N1C[C@H](C)[C@H](CN(C)Cc2ccc(C(F)(F)F)cc2)Oc2ccc(NC(=O)Cc3cn(C)c4ccccc34)cc2CC1=O	-34	-1	101*	-4	107*	19	20	?
CO[C@H]1CN(C)C(=O)c2ccc(NC(=O)C3CC3)cc2OC[C@H](C)N(C(=O)c2cccnc2)C[C@@H]1C	29	0	112*	1	-186	22	-7	-17
C[C@H](CO)N1C[C@H](C)[C@H](CN(C)Cc2ccccc2)Oc2c(NC(=O)c3nc4ccccc4s3)cccc2C1=O	-25	0	99*	-1	103*	47	-4	?
Cc1ccc(S(=O)(=O)N(C)C[C@H]2Oc3cc(-c4cccc(F)c4)ccc3S(=O)(=O)N([C@@H](C)CO)C[C@H]2C)cc1	6	0	119*	0	103*	?	-16	49*
C[C@@H]1CN([C@@H](C)CO)C(=O)c2cc(NS(=O)(=O)c3ccc(F)cc3)ccc2O[C@@H](C)CCCCO[C@@H]1CN(C)S(=O)(=O)c1ccc(Cl)cc1	-76	0	?	1	106*	103*	-23	?
O=C(NC[C@H]1[C@H](c2ccccc2)[C@@H](CO)N1Cc1ccccn1)C1CCCC1	3	.	-65	4	.	.	.	.
COc1ccc2c3c([nH]c2c1)[C@@H](CO)N(S(C)(=O)=O)CC31CN(CC2CCOCC2)C1	-26	.	.	1	.	.	.	.
CCCC#Cc1ccc([C@@H]2[C@H](CO)N3CCCCN(C(=O)NC4CCCC4)C[C@@H]23)cc1	-43	.	?	-3	109*	89	14	103*
C[C@@H]1CCCCO[C@@H](CN(C)C(=O)Cc2ccccc2)[C@@H](C)CN([C@@H](C)CO)C(=O)c2cc(NC(=O)Cc3ccccc3)ccc2O1	-56	-2	27	1	.	.	.	.
COc1ccc(-c2ccc3c(c2)[C@H]2[C@H](CCN2S(=O)(=O)C2=NC(C)C=N2)[C@@H](CO)N3C)cc1 (stereo partly drawn)	15	.	101*	1	104*	106*	-16	-26
Cc1ccccc1-c1ccc([C@@H]2[C@H](CO)N3CCCCN(C(=O)CN4CCOCC4)C[C@@H]23)cc1	-34	.	101*	2	84	47	36*	32*
COc1ccc(-c2cnc3c(c2)C(=O)N([C@H](C)CO)C[C@H](C)[C@H](CN(C)Cc2ccncc2)O3)cc1	7	3	-4	1	.	.	.	.
C[C@H]1CCCCO[C@@H](CN(C)Cc2ccncc2)[C@@H](C)CN([C@@H](C)CO)C(=O)c2cc(NC(=O)Nc3ccc(C(F)(F)F)cc3)ccc2O1	-63	11	101*	0	97*	114*	-6	70*
C[C@@H]1CN([C@H](C)CO)C(=O)c2cc(-c3cccc(C(=O)N(C)C)c3)cnc2O[C@@H]1CN(C)S(=O)(=O)c1ccc(F)cc1	16	6	1	-3	.	.	.	.
C[C@@H]1CN([C@H](C)CO)C(=O)Cc2cc(NS(=O)(=O)c3ccc(F)cc3)ccc2O[C@H]1CN(C)Cc1ccccc1	7	0	97*	1	110*	14	0	23
O=C(c1cccc(F)c1)N1CCCCN2[C@H](CO)[C@H](c3ccc(-c4ccc(F)cc4)cc3)[C@@H]2C1	11	.	111*	.	110*	95*	23	65*
CO[C@H]1CN(C)C(=O)c2cc(NC(=O)C3CCOCC3)ccc2OC[C@@H](C)N(C(C)=O)C[C@@H]1C	15	1	-30	2	.	.	.	.
C[C@H](CO)N1C[C@H](C)[C@H](CN(C)Cc2ccncc2)Oc2cc(C3=CCCC3)ccc2S1(=O)=O	-29	.	108*	7	97*	88	21	44*
C[C@@H]1CN([C@H](C)CO)S(=O)(=O)c2ccc(-c3cccc(F)c3)cc2O[C@H]1CN(C)S(=O)(=O)c1ccccc1	-16	1	?	-2	92	51	65*	41*
COc1ccc(NC(=O)N(C)C[C@@H]2OCCCC[C@H](C)Oc3ccc(NS(=O)(=O)c4cccs4)cc3C(=O)N([C@H](C)CO)C[C@@H]2C)cc1	-12	.	41	1	.	.	.	.
O=C(NC1CCC1)[C@H]1[C@H](CO)[C@H]2Cn3c(cccc3=O)[C@@H]1N2CC1CCCCC1	.	.	45	-1	.	.	.	.
Cc1ccc(-c2ccc3c(c2)O[C@@H](CN(C)C(=O)C2CCCCC2)[C@@H](C)CN([C@@H](C)CO)S3(=O)=O)cc1	-67	-2	125*	-3	100*	93	22	106*
CC(C)NC(=O)N1CCCCN2[C@@H](CO)[C@H](c3ccc(C#Cc4ccccc4F)cc3)[C@@H]2C1	-16	.	113*	-3	96*	79	51*	104*
N#C[C@H]1[C@@H](c2ccc(C#CCC3CCCC3)cc2)[C@@H](CO)N1C(=O)c1ccccn1	?	0	97*	-1	102*	112*	-25	93*
CN1[C@@H]2c3ccc(C4=CCCCC4)c(=O)n3C[C@@H]2[C@@H](CO)[C@@H]1C(=O)NCc1ccccc1	-9	.	103*	3	96*	30	10	7
CC(=O)Nc1ccc2c(c1)C(=O)N(C)[C@@H]1CC[C@@H](CC(=O)NCc3ccc4c(c3)OCO4)O[C@@H]1CO2	-3	.	-4	0	.	.	.	.
COc1ccc(NC(=O)N2CCCCN3[C@H](CO)[C@H](c4ccc(C5=CCCC5)cc4)[C@@H]3C2)cc1	-18	.	117*	.	96*	107*	1	?
C[C@H]1CN([C@@H](C)CO)C(=O)c2cccc(NC(=O)c3nc4ccccc4s3)c2O[C@@H]1CN(C)C(=O)Nc1ccc(C(F)(F)F)cc1	-56	.	82	0	.	.	.	.
C[C@H](CO)N1C[C@H](C)[C@H](CN(C)C(=O)Nc2ccccc2C(F)(F)F)OCc2ccccc2-c2c(n(C)c3ccccc23)C1=O	-71	.	.	-1	.	.	.	.
CCCC#Cc1ccc([C@@H]2[C@H]3CN(S(=O)(=O)CC)CCCCN3[C@H]2CO)cc1	6	.	17	0	.	.	.	.
